Data from ChEMBL document CHEMBL4028886 (J Med Chem, 2017).

Tests used:
[1] = molecular target: Sodium-dependent serotonin transporter (Homo sapiens, UniProt P31645); assay: Inhibition of re-uptake of [3H]-5-HT at human SERT expressed in HEK293 cells preincubated for 5 mins followed by [3H]-dopamine addition measured after 1 min by liquid scintillation counting; type: cell-based; details: hek293
[2] = test system: Rattus norvegicus; assay: Neurotoxicity in Sprague-Dawley rat assessed as effect on time spent in the left closed arm at 10 mg/kg, ip administered 30 mins prior to test by elevated plus maze test relative to control; type: toxicity, organism-based; details: in vivo, 0.5 h
Summary of the method: (§1)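 Male Sprague–Dawley rats, 10 per group, dosed 10 mg/kg ip daily for 10 days and 30 min before testing. DMSO vehicle controls. Elevated plus maze, rats placed centrally and video-tracked. Recorded: time in closed and open arms, arm entries, path length.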

[3] = test system: Rattus norvegicus; assay: Neurotoxicity in Sprague-Dawley rat assessed as limb tone score at 10 mg/kg, ip administered 30 mins prior to test (reference value: 3.3 +/- 0.6749); type: toxicity, organism-based; details: in vivo, 0.5 h
[4] = test system: Rattus norvegicus; assay: Neurotoxicity in Sprague-Dawley rat assessed as effect on resting time at 10 mg/kg, ip administered 30 mins prior to test by open field test relative to control; type: toxicity, organism-based; details: in vivo, 0.5 h
Summary of the method: (§2)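 Male Sprague–Dawley rats, 10 per group, given 10 mg/kg ip daily for 10 days and 30 min before each test. DMSO vehicle group as control. Open field arena 100 × 100 cm with 40 cm walls. Animals video-tracked for 10 min.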

[5] = test system: Rattus norvegicus; assay: Neurotoxicity in Sprague-Dawley rat assessed as effect on immobility time at 10 mg/kg, ip administered 30 mins prior to test by forced swim test relative to control; type: toxicity, organism-based; details: in vivo, 0.5 h
Summary of the method: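 Male Sprague–Dawley rats, 10 per group, dosed 10 mg/kg ip daily for 10 days and 30 min before testing. DMSO vehicle controls. Forced swim in a cylinder 18 cm diameter with 23 cm water at 25 °C. 15 min pretest, then a 5 min test 24 h later. Immobility duration scored over the 5 min.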

[6] = test system: Rattus norvegicus; assay: Neurotoxicity in Sprague-Dawley rat assessed as effect on distance traveled in open arms at 10 mg/kg, ip administered 30 mins prior to test by elevated plus maze test relative to control; type: toxicity, organism-based; details: in vivo, 0.5 h; summary of the method: as §1
[7] = test system: Rattus norvegicus; assay: Neurotoxicity in Sprague-Dawley rat assessed as body position score at 10 mg/kg, ip administered 30 mins prior to test (reference value: 1.8 +/- 0.4216); type: toxicity, organism-based; details: in vivo, 0.5 h
[8] = test system: Rattus norvegicus; assay: Neurotoxicity in Sprague-Dawley rat assessed as locomotor activity score at 10 mg/kg, ip administered 30 mins prior to test (reference value: 2.6 +/- 0.9661); type: toxicity, organism-based; details: in vivo, 0.5 h
[9] = test system: Rattus norvegicus; assay: Neurotoxicity in Sprague-Dawley rat assessed as tail elevation score at 10 mg/kg, ip administered 30 mins prior to test (reference value: 2.2 +/- 0.6325); type: toxicity, organism-based; details: in vivo, 0.5 h
[10] = test system: Rattus norvegicus; assay: Neurotoxicity in Sprague-Dawley rat assessed as effect on time spent in open arm at 10 mg/kg, ip administered 30 mins prior to test by elevated plus maze test relative to control; type: toxicity, organism-based; details: in vivo, 0.5 h; summary of the method: as §1
[11] = test system: Rattus norvegicus; assay: Neurotoxicity in Sprague-Dawley rat assessed as effect on total distance traveled at 10 mg/kg, ip administered 30 mins prior to test by open field test relative to control; type: toxicity, organism-based; details: in vivo, 0.5 h; summary of the method: as §2
[12] = molecular target: Sodium-dependent dopamine transporter (Homo sapiens, UniProt Q01959); assay: Inhibition of re-uptake of [3H]-dopamine at human DAT expressed in HEK293 cells preincubated for 5 mins followed by [3H]-dopamine addition measured after 1 min by liquid scintillation counting; type: cell-based; details: read-out: IC50
Summary of the method: (§3)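 HEK293 cells stably expressing human DAT or NET, seeded on PDL-coated plates 24 h before. Preincubated 5 min in Krebs–HEPES buffer pH 7.3 with compound at 0.001 μM to 1 mM (DMSO stock diluted in buffer). Substrate then added: 0.2 μM [3H]dopamine for DAT, 1 min; 0.05 μM [3H]MPP+ for NET, 3 min. Room temperature. Uptake stopped with ice-cold buffer. Cells lysed in 1% SDS and counted by scintillation. Unspecific uptake defined with 10 μM mazindol. IC50 by nonlinear regression.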

[13] = test system: Rattus norvegicus; assay: Neurotoxicity in Sprague-Dawley rat assessed as pinna reflex score at 10 mg/kg, ip administered 30 mins prior to test (reference value: 1.2 +/- 1.033); type: toxicity, organism-based; details: in vivo, 0.5 h
[14] = test system: Rattus norvegicus; assay: Neurotoxicity in Sprague-Dawley rat assessed as toe pinch score at 10 mg/kg, ip administered 30 mins prior to test (reference value: 1.8 +/- 0.6325); type: toxicity, organism-based; details: in vivo, 0.5 h
[15] = test system: Rattus norvegicus; assay: Neurotoxicity in Sprague-Dawley rat assessed as effect on distance traveled in closed arms at 10 mg/kg, ip administered 30 mins prior to test by elevated plus maze test relative to control; type: toxicity, organism-based; details: in vivo, 0.5 h; summary of the method: as §1
[16] = test system: Rattus norvegicus; assay: Neurotoxicity in Sprague-Dawley rat assessed as effect on time spent in closed arm at 10 mg/kg, ip administered 30 mins prior to test by elevated plus maze test relative to control; type: toxicity, organism-based; details: in vivo, 0.5 h; summary of the method: as §1
[17] = test system: Rattus norvegicus; assay: Neurotoxicity in Sprague-Dawley rat assessed as effect on time spent in the left open arm at 10 mg/kg, ip administered 30 mins prior to test by elevated plus maze test relative to control; type: toxicity, organism-based; details: in vivo, 0.5 h; summary of the method: as §1
[18] = test system: Rattus norvegicus; assay: Neurotoxicity in Sprague-Dawley rat assessed as effect on resting time at 10 mg/kg, ip administered 30 mins prior to test by elevated plus maze test relative to control; type: toxicity, organism-based; details: in vivo, 0.5 h; summary of the method: as §1
[19] = test system: Rattus norvegicus; assay: Neurotoxicity in Sprague-Dawley rat assessed as tail pinch score at 10 mg/kg, ip administered 30 mins prior to test (reference value: 0.8 +/- 0.788); type: toxicity, organism-based; details: in vivo, 0.5 h
[20] = molecular target: Sodium-dependent noradrenaline transporter (Homo sapiens, UniProt P23975); assay: Inhibition of re-uptake of [3H]MPP+ at human NET expressed in HEK293 cells preincubated for 5 mins followed by […] addition measured after 3 min by liquid scintillation counting; type: cell-based; details: hek293; summary of the method: as §3
[21] = test system: Rattus norvegicus; assay: Neurotoxicity in Sprague-Dawley rat assessed as effect on average velocity at 10 mg/kg, ip administered 30 mins prior to test by open field test relative to control; type: toxicity, organism-based; details: in vivo, 0.5 h; summary of the method: as §2
[22] = test system: Rattus norvegicus; assay: Neurotoxicity in Sprague-Dawley rat assessed as limb rotation score at 10 mg/kg, ip administered 30 mins prior to test (reference value: 3.3 +/- 0.4830); type: toxicity, organism-based; details: in vivo, 0.5 h
[23] = test system: Rattus norvegicus; assay: Neurotoxicity in Sprague-Dawley rat assessed as touch escape score at 10 mg/kg, ip administered 30 mins prior to test (reference value: 1.2 +/- 1.033); type: toxicity, organism-based; details: in vivo, 0.5 h
[24] = test system: Rattus norvegicus; assay: Neurotoxicity in Sprague-Dawley rat assessed as pelvic elevation score at 10 mg/kg, ip administered 30 mins prior to test (reference value: 3.8 +/- 0.6325); type: toxicity, organism-based; details: in vivo, 0.5 h
[25] = test system: Rattus norvegicus; assay: Neurotoxicity in Sprague-Dawley rat assessed as effect on time spent at the margin at 10 mg/kg, ip administered 30 mins prior to test by open field test relative to control; type: toxicity, organism-based; details: in vivo, 0.5 h; summary of the method: as §2
[26] = test system: Rattus norvegicus; assay: Neurotoxicity in Sprague-Dawley rat assessed as piloerection score at 10 mg/kg, ip administered 30 mins prior to test (reference value: 2.1 +/- 0.3162); type: toxicity, organism-based; details: in vivo, 0.5 h
[27] = test system: Rattus norvegicus; assay: Neurotoxicity in Sprague-Dawley rat assessed as visual placing score at 10 mg/kg, ip administered 30 mins prior to test (reference value: 1.9 +/- 0.3162); type: toxicity, organism-based; details: in vivo, 0.5 h
[28] = test system: Rattus norvegicus; assay: Neurotoxicity in Sprague-Dawley rat assessed as effect on frequency of spontaneous changes of direction at 10 mg/kg, ip administered 30 mins prior to test by open field test; type: toxicity, organism-based; details: in vivo, 0.5 h; summary of the method: as §2

Sequence of Sodium-dependent dopamine transporter (Q01959 whole entry): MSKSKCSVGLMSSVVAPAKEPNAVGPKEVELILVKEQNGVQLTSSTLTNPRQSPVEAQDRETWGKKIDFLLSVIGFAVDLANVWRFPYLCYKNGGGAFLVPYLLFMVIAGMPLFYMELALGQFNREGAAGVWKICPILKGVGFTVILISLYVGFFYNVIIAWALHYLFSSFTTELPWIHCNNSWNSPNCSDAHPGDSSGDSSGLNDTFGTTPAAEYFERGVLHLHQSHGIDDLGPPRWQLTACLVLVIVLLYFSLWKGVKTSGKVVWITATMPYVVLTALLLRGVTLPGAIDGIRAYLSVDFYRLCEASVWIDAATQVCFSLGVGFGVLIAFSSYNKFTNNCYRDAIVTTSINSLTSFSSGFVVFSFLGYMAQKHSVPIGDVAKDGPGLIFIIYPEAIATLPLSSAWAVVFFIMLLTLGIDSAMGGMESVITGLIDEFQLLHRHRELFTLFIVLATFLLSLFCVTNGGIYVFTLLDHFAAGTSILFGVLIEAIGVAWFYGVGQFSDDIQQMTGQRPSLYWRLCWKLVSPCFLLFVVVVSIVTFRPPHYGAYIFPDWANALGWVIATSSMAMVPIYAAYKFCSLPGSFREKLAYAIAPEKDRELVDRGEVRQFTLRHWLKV
Sequence of Sodium-dependent serotonin transporter (P31645 whole entry): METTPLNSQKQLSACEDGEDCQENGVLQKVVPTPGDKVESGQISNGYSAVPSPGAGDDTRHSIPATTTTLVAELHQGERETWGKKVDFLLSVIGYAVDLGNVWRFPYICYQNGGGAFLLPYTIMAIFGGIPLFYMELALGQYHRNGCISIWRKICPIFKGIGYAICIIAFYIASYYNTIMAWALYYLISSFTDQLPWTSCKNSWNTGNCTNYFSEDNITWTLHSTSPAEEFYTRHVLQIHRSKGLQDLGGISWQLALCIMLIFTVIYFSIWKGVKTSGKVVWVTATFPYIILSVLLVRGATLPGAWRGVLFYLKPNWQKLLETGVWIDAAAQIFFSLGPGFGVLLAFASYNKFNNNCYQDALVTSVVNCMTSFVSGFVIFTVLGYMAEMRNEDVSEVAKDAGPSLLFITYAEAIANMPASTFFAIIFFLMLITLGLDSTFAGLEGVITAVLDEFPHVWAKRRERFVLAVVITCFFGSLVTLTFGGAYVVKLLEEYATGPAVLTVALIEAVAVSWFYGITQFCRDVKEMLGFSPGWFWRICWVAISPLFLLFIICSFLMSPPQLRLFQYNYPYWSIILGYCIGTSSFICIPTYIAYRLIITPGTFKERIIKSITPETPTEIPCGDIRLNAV
Sequence of Sodium-dependent noradrenaline transporter (P23975 whole entry): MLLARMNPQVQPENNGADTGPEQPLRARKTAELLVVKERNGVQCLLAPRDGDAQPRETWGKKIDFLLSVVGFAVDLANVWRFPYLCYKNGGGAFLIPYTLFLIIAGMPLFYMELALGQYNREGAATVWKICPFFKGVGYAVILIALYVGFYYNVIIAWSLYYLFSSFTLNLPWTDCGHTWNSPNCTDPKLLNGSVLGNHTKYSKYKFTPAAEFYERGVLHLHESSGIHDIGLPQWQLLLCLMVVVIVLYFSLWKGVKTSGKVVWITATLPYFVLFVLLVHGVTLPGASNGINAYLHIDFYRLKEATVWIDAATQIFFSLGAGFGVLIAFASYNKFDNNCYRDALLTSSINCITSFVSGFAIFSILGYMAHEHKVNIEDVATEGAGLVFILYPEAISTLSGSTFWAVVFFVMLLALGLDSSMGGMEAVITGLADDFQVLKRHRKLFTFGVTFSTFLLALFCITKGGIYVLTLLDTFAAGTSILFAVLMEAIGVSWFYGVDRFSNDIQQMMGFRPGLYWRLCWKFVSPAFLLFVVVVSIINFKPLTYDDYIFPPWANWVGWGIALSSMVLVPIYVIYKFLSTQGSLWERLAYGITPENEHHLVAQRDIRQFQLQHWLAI

## [O-][S+](Cc1cccs1)C(c1ccccc1)c1ccccc1 (stereo not drawn)
[1]
  IC50: Not Active
[2]
  Activity: Non-Toxic
[3]
  Activity: 3.5
[4]
  Activity: Non-Toxic
[5]
  Activity: Non-Toxic
[6]
  Activity: Non-Toxic
[7]
  Activity: 1.9
[8]
  Activity: 2.6
[9]
  Activity: 1.8
[10]
  Activity: Non-Toxic
[11]
  Activity: Non-Toxic
[12]
  IC50: 1400 nM
[13]
  Activity: 1.4
[14]
  Activity: 1.6
[15]
  Activity: Non-Toxic
[16]
  Activity: Non-Toxic
[17]
  Activity: Non-Toxic
[18]
  Activity: Non-Toxic
[19]
  Activity: 0.9
[20]
  IC50: Not Active
[21]
  Activity: Non-Toxic
[22]
  Activity: 3.4
[23]
  Activity: 1.2
[24]
  Activity: 3.6
[25]
  Activity: Non-Toxic
[26]
  Activity: 2.2
[27]
  Activity: 1.7
[28]
  Activity: Non-Toxic
